# Reference: ChEMBL document CHEMBL3244312, “Cannabinoids. 1. 1-Amino- and 1-mercapto-7,8,9,10-tetrahydro-6H-dibenzo [b,d]pyrans” (1977)
# Activity calls are given as the source filed them. The rule behind the calls is not given here.
# Key:
# [1] = test system: Mus musculus; test: CNS activity in po dosed mouse assessed as alteration of exploratory behaviour; type: functional; conditions: for minimal effective dose: Mus musculus, po, read-out: MED
# Summary of the method: (§1)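 Mice in groups of five, dosed orally, placed in doughnut-shaped activity cages (six infrared photocells) 90 min post-dose. Beam breaks counted cumulatively at 30, 60, 90 and 120 min in cage ([…]) plus 120-min total. Counts compared with vehicle-injected controls. Compounds dissolved in acetone.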
# [2] = test system: Mus musculus; test: CNS activity in mouse assessed as alteration of exploratory behaviour at 20 mg/kg, po; type: functional, organism-based; parameters: dose 20 mg/kg; summary of the method: as §1
# [3] = test system: Rattus norvegicus; test: CNS activity in septal-lesioned rat assessed as decrease in hyperreactivity behaviour at 10 mg/kg, po; type: functional, organism-based; parameters: dose 10 mg/kg
# Summary of the method: (§2)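 Septal-lesioned rats rated hyperreactive at score ≥11 used as their own controls; oral dosing. Reactivity rated at 30, 60, 120, 240, 300 min post-dose. P value = postdrug rating sum / predrug sum per period. E value = mean of ten 30-min periods over 300 min, interpolated, / predrug sum. Student's t test, p<0.01.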
# [4] = test system: Rattus norvegicus; test: CNS activity in rat assessed as protection against muricide at 10 mg/kg, po; type: functional, organism-based; parameters: dose 10 mg/kg
# Summary of the method: (§3)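 Rats with innate mouse-killing behaviour, control kill time under 5 s; three rats per dose, oral dosing, vehicle controls at equal injection volume. Muricide scored 15–360 min post-dose (0 = 0–59 s, 1 = 60–120 s, 2 = >120 s). Scores converted to percent protection versus vehicle; Student's t test for significance.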
# [5] = test system: Rattus norvegicus; test: CNS activity in po dosed rat assessed as protection against muricide; type: functional; conditions: for minimal effective dose: Rattus norvegicus, po, read-out: MED; summary of the method: as §3
# [6] = test system: Rattus norvegicus; test: CNS activity in po dosed septal-lesioned rat assessed as decrease in hyperreactivity behaviour; type: functional; conditions: for minimal effective dose: Rattus norvegicus, po, read-out: MED; summary of the method: as §2
SMILES,Activity [2],Activity [3],Activity [4],minimal effective dose [1] [mg/kg],also measured
CCCCCCC(C)(C)c1cc(N)c2c(c1)OC(C)(C)C1=C2CC(C)CC1 (stereo in doubt; d-10c) [listing 1 of 2 here],–,–,–,–,MED [1]: 10 mg/kg
CCCCCC(C)C(C)c1cc(S)c2c(c1)OC(C)(C)C1=C2CC(C)CC1 (racemic),inactive,inactive,inactive,–,–
CCCCCc1cc(S)c2c(c1)OC(C)(C)C1=C2CC(C)CC1 (racemic),inactive,inactive,inactive,–,–
CCCCCCC(C)(C)c1cc(NS(C)(=O)=O)c2c(c1)OC(C)(C)C1=C2CC(C)CC1 (racemic),–,inactive,inactive,20,–
CCCCCC(C)C(C)c1cc(NC(C)=O)c2c(c1)OC(C)(C)C1=C2CC(C)CC1 (racemic),inactive,inactive,–,–,minimal effective dose [5]: 10 mg/kg
CCCCCCC(C)(C)c1cc(N)c2c(c1)OC(C)(C)C1=C2CC(C)CC1 (racemic) [listing 1 of 2 here],–,–,–,5,minimal effective dose [5]: 10 mg/kg
CCCCCCC(C)(C)c1cc(N)c2c(c1)OC(C)(C)C1=C2CC(C)CC1 (stereo in doubt; l-10c) [listing 1 of 2 here],–,–,–,–,MED [1]: 5 mg/kg; MED [5]: 10 mg/kg
CCCCCc1cc2c(c(N(C)C)c1)C1=C(CCC(C)C1)C(C)(C)O2 (racemic),inactive,inactive,inactive,–,–
CCCCCc1cc(NC(C)=O)c2c(c1)OC(C)(C)C1=C2CC(C)CC1 (racemic),inactive,inactive,inactive,–,–
CCCCCCC(C)(C)c1cc(O)c2c(c1)OC(C)(C)C1=C2CC(C)CC1 (stereo in doubt; l-4c),–,–,–,–,MED [5]: 1.25 mg/kg
CCCCCC(C)C(C)c1cc2c(c(N(C)C)c1)C1=C(CCC(C)C1)C(C)(C)O2 (racemic),–,inactive,inactive,20,–
CCCCCC(C)C(C)c1cc(NC)c2c(c1)OC(C)(C)C1=C2CC(C)CC1 (racemic),–,inactive,inactive,20,–
CCCCCCC(C)(C)c1cc(O)c2c(c1)OC(C)(C)C1=C2CC(C)CC1 (racemic),–,–,–,0.62,minimal effective dose [6]: 1.25 mg/kg; MED [5]: 0.62 mg/kg
CCCCCCC(C)(C)c1cc(O)c2c(c1)OC(C)(C)C1=C2CC(C)CC1 (stereo in doubt; d-4c),–,–,–,–,MED [1]: 0.31 mg/kg; MED [6]: 2.5 mg/kg; MED [5]: 5 mg/kg
CCCCCCC(C)(C)c1cc(N)c2c(c1)OC(C)(C)C1=C2CC(C)CC1 (stereo in doubt; d-10c) [listing 2 of 2 here],–,inactive,inactive,–,–
CCCCCC(C)C(C)c1cc(N)c2c(c1)OC(C)(C)C1=C2CC(C)CC1 (racemic),–,–,–,2.5,minimal effective dose [6]: 10 mg/kg; minimal effective dose [5]: 5 mg/kg
CCCCCCC(C)(C)c1cc(N)c2c(c1)OC(C)(C)C1=C2CC(C)CC1 (stereo in doubt; l-10c) [listing 2 of 2 here],–,inactive,–,–,–
CCCCCCC(C)(C)c1cc(N)c2c(c1)OC(C)(C)C1=C2CC(C)CC1 (racemic) [listing 2 of 2 here],–,inactive,–,–,–
CCCCCc1cc(N)c2c(c1)OC(C)(C)C1=C2CC(C)CC1 (racemic),inactive,inactive,inactive,–,–
CCCCCc1cc(O)c2c(c1)OC(C)(C)C1=C2CC(C)CC1 (racemic),inactive,inactive,–,–,minimal effective dose [5]: 10 mg/kg
CCCCCC(C)C(C)c1cc(O)c2c(c1)OC(C)(C)C1=C2CC(C)CC1 (racemic),–,–,–,0.62,minimal effective dose [6]: 5 mg/kg; minimal effective dose [5]: 2.5 mg/kg
